Reference: ChEMBL document CHEMBL1152649, “Synthesis, cytotoxicity and human telomerase inhibition activities of a series of 1,2-heteroannelated anthraquinones and anthra[1,2-d]imidazole-6,11-dione homologues” (2009)
Activity calls are given as the source filed them. The calls are words filed in the database; no cut-off is given here.

How the values were obtained:
[1] = Cytotoxicity against human H1299 cells at 10 uM after 48 hrs by MTT assay; format: functional; conditions: NCI-H1299, 48 h
Outline: (§1)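 H1299 non-small cell lung cancer cells were grown in RPMI 1640 with 10% FBS, penicillin and streptomycin at 37 °C under 5% CO2. About 2 × 10³ cells per well were seeded and left 24 h. Compounds were dissolved fresh in DMSO, diluted into complete medium and applied for 48 h. MTT was then added for 4 h at 37 °C, followed by lysis buffer (20% SDS, 50% DMF) for 16 h, and absorbance was read at 550 nm.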

[2] = Cytotoxicity against human H1299 cells at 100 uM after 48 hrs by MTT assay; format: functional; conditions: NCI-H1299, 48 h; outline: as §1
[3] = molecular target: Telomerase reverse transcriptase (Homo sapiens) (UniProt O14746); assay: Inhibition of telomerase in human H1299 cells up to 100 uM by TRAP assay; format: cell-based
Outline: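 PCR-based telomeric repeat amplification protocol (TRAP). The telomerase source was total lysate of H1299 lung cancer cells, with protein measured against BSA standards. Controls were extract without inhibitor and RNase A-treated extract.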

A549 = assay: Antiproliferative activity against human A549 cells assessed as cell growth at 10 uM; format: functional; conditions: read-out: Activity
Outline: (§2)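 NCI 60 cell line panel, single-dose screen (10^-5 M) run by the developmental therapeutics program protocol. Results are given as growth percent of treated cells relative to untreated control cells for each line.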

EKVX = assay: Antiproliferative activity against human EKVX cells assessed as cell growth at 10 uM; format: functional; conditions: read-out: Activity; outline: as §2
[4] = Antiproliferative activity against human Hs 578T cells assessed as cell growth at 10 uM; format: functional; conditions: read-out: Activity; outline: as §2
MCF7 = assay: Antiproliferative activity against human MCF7 cells assessed as cell growth at 10 uM; format: functional; conditions: read-out: Activity; outline: as §2
MDA-MB-231 = assay: Antiproliferative activity against human MDA-MB-231 cells assessed as cell growth at 10 uM; format: functional; conditions: read-out: Activity; outline: as §2
NCI/ADR-RES = assay: Antiproliferative activity against human NCI/ADR-RES cells assessed as cell growth at 10 uM; format: functional; conditions: read-out: Activity; outline: as §2
T47D = assay: Antiproliferative activity against human T47D cells assessed as cell growth at 10 uM; format: functional; conditions: read-out: Activity
Outline: (§3)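 NCI 60 cell line panel, single dose (10^-5 M), run per the Developmental Therapeutics Program protocol (one dose mean graph). Each result is the growth percentage of treated cells relative to untreated control cells.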

OVCAR-3 = assay: Antiproliferative activity against human OVCAR-3 cells assessed as cell growth at 10 uM; format: functional; conditions: read-out: Activity; outline: as §2
OVCAR-4 = assay: Antiproliferative activity against human OVCAR4 cells assessed as cell growth at 10 uM; format: functional; conditions: read-out: Activity; outline: as §2
OVCAR-5 = assay: Antiproliferative activity against human OVCAR5 cells assessed as cell growth at 10 uM; format: functional; conditions: read-out: Activity; outline: as §2
OVCAR-8 = assay: Antiproliferative activity against human OVCAR8 cells assessed as cell growth at 10 uM; format: functional; conditions: read-out: Activity; outline: as §2
SK-OV-3 = assay: Antiproliferative activity against human SKOV3 cells assessed as cell growth at 10 uM; format: functional; conditions: read-out: Activity; outline: as §2
CCRF-CEM = assay: Antiproliferative activity against human CCRF-CEM cells assessed as cell growth at 10 uM; format: functional; conditions: read-out: Activity; outline: as §2
MOLT-4 = assay: Antiproliferative activity against human MOLT4 cells assessed as cell growth at 10 uM; format: functional; conditions: read-out: Activity; outline: as §2
[5] = Antiproliferative activity against human RPMI8266 cells assessed as cell growth at 10 uM; format: functional; conditions: read-out: Activity; outline: as §2
786-0 = assay: Antiproliferative activity against human 786-0 cells assessed as cell growth at 10 uM; format: functional; conditions: read-out: Activity; outline: as §2
ACHN = assay: Antiproliferative activity against human ACHN cells assessed as cell growth at 10 uM; format: functional; conditions: read-out: Activity; outline: as §2
CAKI-1 = assay: Antiproliferative activity against human Caki1 cells assessed as cell growth at 10 uM; format: functional; conditions: read-out: Activity; outline: as §2
TK-10 = assay: Antiproliferative activity against human TK10 cells assessed as cell growth at 10 uM; format: functional; conditions: read-out: Activity; outline: as §3
UO-31 = assay: Antiproliferative activity against human UO31 cells assessed as cell growth at 10 uM; format: functional; conditions: read-out: Activity; outline: as §3
M14 = assay: Antiproliferative activity against human M14 cells assessed as cell growth at 10 uM; format: functional; conditions: read-out: Activity; outline: as §2
SK-MEL-2 = assay: Antiproliferative activity against human SK-MEL-2 cells assessed as cell growth at 10 uM; format: functional; conditions: read-out: Activity; outline: as §2
SK-MEL-28 = assay: Antiproliferative activity against human SK-MEL-28 cells assessed as cell growth at 10 uM; format: functional; conditions: read-out: Activity; outline: as §2
SK-MEL-5 = assay: Antiproliferative activity against human SK-MEL-5 cells assessed as cell growth at 10 uM; format: functional; conditions: read-out: Activity; outline: as §2
UACC-257 = assay: Antiproliferative activity against human UACC257 cells assessed as cell growth at 10 uM; format: functional; conditions: read-out: Activity; outline: as §3
UACC-62 = assay: Antiproliferative activity against human UACC62 cells assessed as cell growth at 10 uM; format: functional; conditions: read-out: Activity; outline: as §3
DU-145 = assay: Antiproliferative activity against human DU145 cells assessed as cell growth at 10 uM; format: functional; conditions: read-out: Activity; outline: as §2
PC-3 = assay: Antiproliferative activity against human PC3 cells assessed as cell growth at 10 uM; format: functional; conditions: read-out: Activity; outline: as §2
SF-268 = assay: Antiproliferative activity against human SF268 cells assessed as cell growth at 10 uM; format: functional; conditions: read-out: Activity; outline: as §2
SF-295 = assay: Antiproliferative activity against human SF295 cells assessed as cell growth at 10 uM; format: functional; conditions: read-out: Activity; outline: as §2
SNB-75 = assay: Antiproliferative activity against human SNB75 cells assessed as cell growth at 10 uM; format: functional; conditions: read-out: Activity; outline: as §3
U-251 = assay: Antiproliferative activity against human U251 cells assessed as cell growth at 10 uM; format: functional; conditions: read-out: Activity; outline: as §3
NCI-H23 = assay: Antiproliferative activity against human NCI-H23 cells assessed as cell growth at 10 uM; format: functional; conditions: read-out: Activity; outline: as §2
NCI-H322M = assay: Antiproliferative activity against human NCI-H322M cells assessed as cell growth at 10 uM; format: functional; conditions: read-out: Activity; outline: as §2
NCI-H460 = assay: Antiproliferative activity against human NCI-H460 cells assessed as cell growth at 10 uM; format: functional; conditions: read-out: Activity; outline: as §2
NCI-H522 = assay: Antiproliferative activity against human NCI-H522 cells assessed as cell growth at 10 uM; format: functional; conditions: read-out: Activity; outline: as §2
COLO 205 = assay: Antiproliferative activity against human COLO205 cells assessed as cell growth at 10 uM; format: functional; conditions: read-out: Activity; outline: as §2
HCC 2998 = assay: Antiproliferative activity against human HCC2998 cells assessed as cell growth at 10 uM; format: functional; conditions: read-out: Activity; outline: as §2
HCT-116 = assay: Antiproliferative activity against human HCT116 cells assessed as cell growth at 10 uM; format: functional; conditions: read-out: Activity; outline: as §2
HT-29 = assay: Antiproliferative activity against human HT-29 cells assessed as cell growth at 10 uM; format: functional; conditions: read-out: Activity; outline: as §2
KM12 = assay: Antiproliferative activity against human KM12 cells assessed as cell growth at 10 uM; format: functional; conditions: read-out: Activity; outline: as §2
[6] = molecular target: Telomerase reverse transcriptase (Homo sapiens) (UniProt O14746); assay: Inhibition of TERT in human H1299 cells assessed as residual transcriptional activity at 1 uM after 24 hrs by SEAP reporter gene assay; values are per cent of control
[7] = molecular target: Telomerase reverse transcriptase (Homo sapiens) (UniProt O14746); assay: Inhibition of TERT in human H1299 cells assessed as residual transcriptional activity at 10 uM after 24 hrs by SEAP reporter gene assay; values are per cent of control

Chain of Telomerase reverse transcriptase (Homo sapiens) (O14746 whole entry): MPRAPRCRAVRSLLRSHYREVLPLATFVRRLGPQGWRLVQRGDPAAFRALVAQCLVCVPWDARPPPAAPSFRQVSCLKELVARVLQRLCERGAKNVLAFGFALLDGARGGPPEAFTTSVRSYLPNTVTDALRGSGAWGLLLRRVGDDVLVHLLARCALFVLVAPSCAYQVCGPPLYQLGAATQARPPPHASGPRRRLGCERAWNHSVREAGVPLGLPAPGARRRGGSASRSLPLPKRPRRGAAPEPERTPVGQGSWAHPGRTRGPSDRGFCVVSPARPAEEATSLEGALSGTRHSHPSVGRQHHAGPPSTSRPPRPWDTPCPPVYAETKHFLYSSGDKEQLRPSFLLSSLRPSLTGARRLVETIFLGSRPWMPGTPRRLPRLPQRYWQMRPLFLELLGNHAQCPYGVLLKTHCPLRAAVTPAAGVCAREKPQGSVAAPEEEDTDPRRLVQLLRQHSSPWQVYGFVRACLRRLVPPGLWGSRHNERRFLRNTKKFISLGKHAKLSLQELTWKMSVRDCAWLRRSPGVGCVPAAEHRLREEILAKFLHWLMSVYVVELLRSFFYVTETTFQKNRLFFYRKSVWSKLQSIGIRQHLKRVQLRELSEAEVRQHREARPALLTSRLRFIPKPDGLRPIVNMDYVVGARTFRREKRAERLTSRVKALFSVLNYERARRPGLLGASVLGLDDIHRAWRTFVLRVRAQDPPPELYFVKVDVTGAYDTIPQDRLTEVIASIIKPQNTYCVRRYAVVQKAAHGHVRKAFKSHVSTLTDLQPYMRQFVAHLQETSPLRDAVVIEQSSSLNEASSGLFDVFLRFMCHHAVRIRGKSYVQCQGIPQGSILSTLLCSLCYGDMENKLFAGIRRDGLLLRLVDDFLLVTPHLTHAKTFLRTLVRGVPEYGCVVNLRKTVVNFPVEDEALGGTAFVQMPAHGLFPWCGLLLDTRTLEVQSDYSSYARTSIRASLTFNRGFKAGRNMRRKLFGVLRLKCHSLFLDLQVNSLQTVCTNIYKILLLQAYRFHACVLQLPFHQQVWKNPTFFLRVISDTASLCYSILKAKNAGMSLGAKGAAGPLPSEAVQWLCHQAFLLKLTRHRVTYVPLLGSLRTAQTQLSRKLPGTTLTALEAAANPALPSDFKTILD

## N#Cc1ccc(-c2nc3ccc4c(c3[nH]2)C(=O)c2ccccc2C4=O)cc1
[1]
  viability at 10 µM: 77%
[2]
  viability at 100 µM: 19%
[3]
  inhibition: inactive
A549
  growth at 10 µM: 106%
EKVX
  growth at 10 µM: 99.8%
[4]
  growth at 10 µM: 102%
MCF7
  growth at 10 µM: 62.7%
MDA-MB-231
  growth at 10 µM: 87.1%
NCI/ADR-RES
  growth at 10 µM: 102%
T47D
  growth at 10 µM: 85.1%
OVCAR-3
  growth at 10 µM: 111%
OVCAR-4
  growth at 10 µM: 101%
OVCAR-5
  growth at 10 µM: 98.1%
OVCAR-8
  growth at 10 µM: 98.9%
SK-OV-3
  growth at 10 µM: 104%
CCRF-CEM
  growth at 10 µM: 117%
MOLT-4
  growth at 10 µM: 87.1%
[5]
  growth at 10 µM: 114%
786-0
  growth at 10 µM: 124%
ACHN
  growth at 10 µM: 111%
CAKI-1
  growth at 10 µM: 110%
TK-10
  growth at 10 µM: 180%
UO-31
  growth at 10 µM: 80.4%
M14
  growth at 10 µM: 243%
SK-MEL-2
  growth at 10 µM: 22.5%
SK-MEL-28
  growth at 10 µM: 115%
SK-MEL-5
  growth at 10 µM: 103%
UACC-257
  growth at 10 µM: 105%
UACC-62
  growth at 10 µM: 104%
DU-145
  growth at 10 µM: 97.7%
PC-3
  growth at 10 µM: 109%
SF-268
  growth at 10 µM: 99.2%
SF-295
  growth at 10 µM: 120%
SNB-75
  growth at 10 µM: 63.2%
U-251
  growth at 10 µM: 112%
NCI-H23
  growth at 10 µM: 90.9%
NCI-H322M
  growth at 10 µM: 127%
NCI-H460
  growth at 10 µM: 105%
NCI-H522
  growth at 10 µM: 141%
COLO 205
  growth at 10 µM: 113%
HCC 2998
  growth at 10 µM: 74.7%
HCT-116
  growth at 10 µM: 79.8%
HT-29
  growth at 10 µM: 86.4%
KM12
  growth at 10 µM: 98.6%
[6]
  residual activity: 91%
[7]
  residual activity: 83%

## CCc1nc2ccc3c(c2[nH]1)C(=O)c1ccccc1C3=O
[1]
  viability at 10 µM: 82%
[2]
  viability at 100 µM: 37%
[3]
  inhibition: inactive
A549
  growth at 10 µM: 68.2%
EKVX
  growth at 10 µM: 52.3%
[4]
  growth at 10 µM: -18.6%
MCF7
  growth at 10 µM: 69.8%
MDA-MB-231
  growth at 10 µM: 78%
NCI/ADR-RES
  growth at 10 µM: 74.4%
T47D
  growth at 10 µM: 63%
OVCAR-3
  growth at 10 µM: 78.2%
OVCAR-4
  growth at 10 µM: 48.8%
OVCAR-5
  growth at 10 µM: 102%
OVCAR-8
  growth at 10 µM: 72.9%
SK-OV-3
  growth at 10 µM: 25.8%
CCRF-CEM
  growth at 10 µM: 45.4%
MOLT-4
  growth at 10 µM: 64.2%
[5]
  growth at 10 µM: 56.2%
786-0
  growth at 10 µM: 76.6%
ACHN
  growth at 10 µM: 25%
TK-10
  growth at 10 µM: 33.8%
UO-31
  growth at 10 µM: 23.9%
M14
  growth at 10 µM: 60.1%
SK-MEL-2
  growth at 10 µM: 40.1%
SK-MEL-28
  growth at 10 µM: 86.8%
SK-MEL-5
  growth at 10 µM: 60.8%
UACC-257
  growth at 10 µM: 39.7%
UACC-62
  growth at 10 µM: 51.4%
DU-145
  growth at 10 µM: 61.6%
PC-3
  growth at 10 µM: 48.5%
SF-268
  growth at 10 µM: 80.4%
SF-295
  growth at 10 µM: 75.8%
SNB-75
  growth at 10 µM: 55.1%
U-251
  growth at 10 µM: 60.1%
NCI-H23
  growth at 10 µM: 71.4%
NCI-H322M
  growth at 10 µM: 31.4%
NCI-H460
  growth at 10 µM: 59.8%
NCI-H522
  growth at 10 µM: 41.5%
COLO 205
  growth at 10 µM: 69.7%
HCC 2998
  growth at 10 µM: 67.7%
HCT-116
  growth at 10 µM: 47.6%
HT-29
  growth at 10 µM: 64.5%
KM12
  growth at 10 µM: 72.9%
[6]
  residual activity: 70%
[7]
  residual activity: 59%
